The test system of series [1] is A549. The experiment in a line: Cytotoxicity against human A549 cells transfected with NF-kappaB assessed as reduction of cell viability relative to control. The series is classed as cell-based. On the set-up: concentration or dose not given beside the values.
The nature of series [2]: Inhibition of TNF-alpha-induced NF-kappaB (unknown origin) activation transfected in human A549 cells after 7 hrs by bright-glo luciferase reporter gene assay. The series is classed as cell-based. The method, boiled down: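 A549 cells co-transfected with pNF-κB-Luc and pSV-β-galactosidase (internal control) using lipofectamine. Medium changed at 6 h, cells cultured a further 6 h, then given TNF-α 15 ng/ml and compound together for 7 h. Read-out is Bright-Glo luciferase, corrected for background and viability and expressed relative to TNF-α-only cells. IC50 from a variable-slope sigmoidal fit.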
(In general: A reporter such as luciferase makes a cellular process visible.)

The test system of series [3] is A549. The experiment in a line: Cytotoxicity against human A549 cells after 48 hrs by MTT assay. The series is classed as functional, cell-based. The method, boiled down: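 A549 cells grown in RPMI with 5% FBS and 1% penicillin-streptomycin. Seeded at 4000 cells/well, attached overnight, then exposed to compound at 0.01–100 µmol for 48 h. MTT added for 4 h, formazan dissolved in DMSO, absorbance read at 570 nm. Mean of at least three independent experiments, each in triplicate.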

On to `C/C=C(\C)C(=O)O[C@@H]1CC(C)(C)C[C@H]2C3=CC[C@@H]4[C@@]5(C)CC/C(=N\O)C(C)(C)[C@@H]5CC[C@@]4(C)[C@]3(C)CC[C@@]12C(=O)O`, for which, in the series on A549 [1], the Activity is less than 5%. Further, the IC50 (in series [2]; with A549 [3]) was more than 10 µmol throughout.
`CC(C)=CC(=O)O[C@@H]1CC(C)(C)C[C@H]2C3=CC[C@@H]4[C@@]5(C)CC[C@H](OC(=O)c6ccccc6)C(C)(C)[C@@H]5CC[C@@]4(C)[C@]3(C)CC[C@@]12C(=O)O`: the Activity in the series on A549 [1] is on record as less than 5%. The results for the IC50 (in series [2]; in the series with A549 [3]) were 4.64 µmol and 7.2 µmol, respectively.
For `CC1(C)C[C@@H](OC(=O)/C=C/c2ccccc2)[C@]2(C(=O)O)CC[C@]3(C)C(=CC[C@@H]4[C@@]5(C)CCC(=O)C(C)(C)[C@@H]5CC[C@]43C)[C@@H]2C1`, in that order: less than 5%, 2.42 µmol and 3.64 µmol.
The corresponding values for `C/C=C(\C)C(=O)O[C@@H]1CC(C)(C)C[C@H]2C3=CC[C@@H]4[C@@]5(C)CC[C@H](OC(=O)c6ccccc6Cl)C(C)(C)[C@@H]5CC[C@@]4(C)[C@]3(C)CC[C@@]12C(=O)O` are less than 5%, 4.18 µmol and 6.8 µmol.
For `C/C=C(/C)C(=O)O[C@@H]1CC(C)(C)C[C@H]2C3=CC[C@@H]4[C@@]5(C)CCC(=O)C(C)(C)[C@@H]5CC[C@@]4(C)[C@]3(C)CC[C@@]12C(=O)O` [LANTADENE A], in that order: less than 5%, 1.06 µmol and 2.84 µmol.
For the molecule `COC(=O)[C@@]12CC[C@]3(C)C(=CC[C@@H]4[C@@]5(C)CCC(=O)C(C)(C)[C@@H]5CC[C@]43C)[C@@H]1CC(C)(C)C[C@H]2O`, in the series with A549 [1], the Activity is listed as less than 5%. The IC50 (in series [2]; with A549 [3]) was more than 10 µmol throughout.
Take `CC1(C)C[C@@H](OC(=O)c2ccccc2)[C@]2(C(=O)O)CC[C@]3(C)C(=CC[C@@H]4[C@@]5(C)CCC(=O)C(C)(C)[C@@H]5CC[C@]43C)[C@@H]2C1`: the Activity with A549 [1] was less than 5%. The IC50 (in series [2]; in the series on A549 [3]) was more than 10 µmol each time.
`C/C=C(\C)C(=O)O[C@@H]1CC(C)(C)C[C@H]2C3=CC[C@@H]4[C@@]5(C)CC[C@H](OC(=O)c6ccccc6)C(C)(C)[C@@H]5CC[C@@]4(C)[C@]3(C)CC[C@@]12C(=O)O`: the Activity in the series with A549 [1] is on record as less than 5%. Also, the IC50 in series [2] stood at 5.04 µmol; in the series on A549 [3], 7.36 µmol.
The corresponding values for `CC(C)=CC(=O)O[C@@H]1CC(C)(C)C[C@H]2C3=CC[C@@H]4[C@@]5(C)CCC(=O)C(C)(C)[C@@H]5CC[C@@]4(C)[C@]3(C)CC[C@@]12C(=O)O` are less than 5%, 1.56 µmol and 1.19 µmol.
`CC1(C)C[C@@H](OC(=O)c2ccccc2Cl)[C@]2(C(=O)O)CC[C@]3(C)C(=CC[C@@H]4[C@@]5(C)CCC(=O)C(C)(C)[C@@H]5CC[C@]43C)[C@@H]2C1`: the Activity in the series with A549 [1] is on record as less than 5%. Moreover, the IC50 (in series [2]; in the series with A549 [3]) was more than 10 µmol throughout.
As to `C/C=C(\C)C(=O)O[C@@H]1CC(C)(C)C[C@H]2C3=CC[C@@H]4[C@@]5(C)CC[C@H](OC(C)=O)C(C)(C)[C@@H]5CC[C@@]4(C)[C@]3(C)CC[C@@]12C(=O)O`, the Activity in the series on A549 [1] is listed as less than 5%. The figures for the IC50 (in series [2]; in the series with A549 [3]) were 2.8 µmol and 5.42 µmol, respectively.
On to `CC1(C)C[C@@H](O)[C@]2(C(=O)O)CC[C@]3(C)C(=CC[C@@H]4[C@@]5(C)CCC(=O)C(C)(C)[C@@H]5CC[C@]43C)[C@@H]2C1`, for which the Activity with A549 [1] was less than 5%. Further, the IC50 in series [2] was 6.42 µmol; in the series with A549 [3], more than 10 µmol.
For the molecule `CC(C)=CC(=O)O[C@@H]1CC(C)(C)C[C@H]2C3=CC[C@@H]4[C@@]5(C)CC/C(=N\O)C(C)(C)[C@@H]5CC[C@@]4(C)[C@]3(C)CC[C@@]12C(=O)O`, the Activity in the series with A549 [1] is less than 5%. The IC50 (in series [2]; with A549 [3]) was more than 10 µmol each time.
Turning to `CC1(C)C[C@@H](O)[C@]2(C(=O)O)CC[C@]3(C)C(=CC[C@@H]4[C@@]5(C)CC[C@H](O)C(C)(C)[C@@H]5CC[C@]43C)[C@@H]2C1`, in the series with A549 [1], the Activity is on record as less than 5%. Further, the IC50 (in series [2]; with A549 [3]) was more than 10 µmol throughout.
In the case of `COC(=O)[C@@]12CC[C@]3(C)C(=CC[C@@H]4[C@@]5(C)CC[C@H](O)C(C)(C)[C@@H]5CC[C@]43C)[C@@H]1CC(C)(C)C[C@H]2O`, in the series with A549 [1], the Activity was less than 5%. For the same molecule, the IC50 (in series [2]; in the series on A549 [3]) was more than 10 µmol each time.
Take `CC(=O)O[C@H]1CC[C@]2(C)[C@H]3CC=C4[C@@H]5CC(C)(C)C[C@@H](OC(=O)C=C(C)C)[C@]5(C(=O)O)CC[C@@]4(C)[C@]3(C)CC[C@H]2C1(C)C`: the Activity in the series with A549 [1] is less than 5%. For the same molecule, the IC50 stood at 2.32 µmol in series [2] and 4.9 µmol with A549 [3].
As to `CC(=O)O[C@H]1CC[C@]2(C)[C@H]3CC=C4[C@@H]5CC(C)(C)C[C@@H](OC(C)=O)[C@]5(C(=O)O)CC[C@@]4(C)[C@]3(C)CC[C@H]2C1(C)C`, the Activity with A549 [1] was less than 5%. Besides, the IC50 (in series [2]; in the series on A549 [3]) was more than 10 µmol each time.
Regarding `CC(C)=CC(=O)O[C@@H]1CC(C)(C)C[C@H]2C3=CC[C@@H]4[C@@]5(C)CC[C@H](OC(=O)c6ccccc6Cl)C(C)(C)[C@@H]5CC[C@@]4(C)[C@]3(C)CC[C@@]12C(=O)O`, the Activity in the series on A549 [1] is given as less than 5%. In addition, the IC50 is 3.7 µmol in series [2] and 6.52 µmol in the series with A549 [3].

Values taken from ChEMBL document CHEMBL3112453, “Novel lung adenocarcinoma and nuclear factor-kappa B (NF-κB) inhibitors: synthesis and evaluation of lantadene congeners” (Eur J Med Chem, 2014).
